Cl transport mod – modulates chloride dependent transport by human KCC2. KCC2 cells, thallium flux FluoZin-2 fluorescence. B-score of Tl+ flux slope (higher = more flux/activation; lower = inhibition) at 10 µM. actives 2.2% (n = 190,000). AID 1456;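 active = thallium flux slope and its plate-corrected score both differing from the plate sample mean at a set confidence after two filtering rounds, in either direction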;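 note: slope of fluorescence scaled to starting intensity during 10 to 20 s after thallium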
Target sequence (Q9H2X9 whole entry, looked up): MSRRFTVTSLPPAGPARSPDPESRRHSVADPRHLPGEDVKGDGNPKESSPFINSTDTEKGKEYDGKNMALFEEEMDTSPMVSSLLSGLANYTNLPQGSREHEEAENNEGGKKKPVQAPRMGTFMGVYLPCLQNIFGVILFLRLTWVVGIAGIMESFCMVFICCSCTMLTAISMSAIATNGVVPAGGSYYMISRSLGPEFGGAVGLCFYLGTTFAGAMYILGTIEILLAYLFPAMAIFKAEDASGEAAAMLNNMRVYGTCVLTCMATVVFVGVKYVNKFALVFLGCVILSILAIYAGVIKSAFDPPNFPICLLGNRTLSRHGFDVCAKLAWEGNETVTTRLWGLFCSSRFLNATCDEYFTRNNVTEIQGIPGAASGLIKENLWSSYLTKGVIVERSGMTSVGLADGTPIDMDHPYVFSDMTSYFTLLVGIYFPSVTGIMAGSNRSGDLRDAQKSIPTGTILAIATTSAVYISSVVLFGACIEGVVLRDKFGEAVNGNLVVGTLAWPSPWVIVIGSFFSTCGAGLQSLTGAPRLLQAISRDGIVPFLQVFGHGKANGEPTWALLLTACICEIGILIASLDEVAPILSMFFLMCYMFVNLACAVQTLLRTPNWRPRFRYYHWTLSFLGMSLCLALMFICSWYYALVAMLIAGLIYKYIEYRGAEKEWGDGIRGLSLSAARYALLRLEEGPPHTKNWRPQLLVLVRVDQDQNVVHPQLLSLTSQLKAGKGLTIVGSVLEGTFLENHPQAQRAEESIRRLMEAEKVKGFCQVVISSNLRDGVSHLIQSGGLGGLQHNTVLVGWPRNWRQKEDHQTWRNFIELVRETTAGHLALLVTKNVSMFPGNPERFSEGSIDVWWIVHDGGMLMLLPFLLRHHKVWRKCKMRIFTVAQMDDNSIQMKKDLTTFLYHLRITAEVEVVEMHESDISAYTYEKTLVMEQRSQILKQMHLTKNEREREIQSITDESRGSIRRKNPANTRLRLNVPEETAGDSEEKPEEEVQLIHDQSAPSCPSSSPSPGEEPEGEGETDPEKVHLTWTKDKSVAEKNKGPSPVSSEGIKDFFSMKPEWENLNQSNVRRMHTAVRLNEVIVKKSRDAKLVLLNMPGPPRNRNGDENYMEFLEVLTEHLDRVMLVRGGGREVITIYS
BB579 growth dn – chemicals that inhibit yeast BB579 growth in restrictive medium (lifespan-shortening candidates). S. cerevisiae BB579 growth, OD615, 48 h. inhibition, % at 10 µM. actives 0.51% (n = 140,000);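 active = inhibition above a set limit, 3 SD over the mean compound inhibition, cut at about 44% in these data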
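System: Saccharomyces cerevisiae DeaD strain BB579, replicative lifespan model yeast. Buffer or medium: restrictive glucose-based CSMM-D medium. Doses: one dose, 10 µM compound with 0.25% DMSO. Timing: 4 h preincubation and 48 h exposure at 30 °C. Detection: turbidity as optical density at 615 nm. Benchmarks: amphotericin B 10 µg/mL, positive.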
RAM network inh – blocks the yeast RAM network. S. cerevisiae dse1pr::URA3 reporter, 5-FOA growth OD615, 2 d; analog-sensitive cbk1-as2 kinase mutant strain. inhibition, % at 50 µM. actives 1.8% (n = 190,000);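 active = inhibition above a set limit, 3 SD over mean compound inhibition, cut at about 8.4% in these data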;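 note: inhibition rescues growth on 5-FOA so higher OD means more RAM inhibition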
Yeast life ext – yeast lifespan extension | S. cerevisiae growth with nicotinamide, OD615; deaD strain in restrictive glucose medium | inhibition of the nicotinamide effect, % at 10 µM | actives 0.68% (n = 130,000) | AID 775;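 active = inhibition above a set limit, placed 3 SD over the median of all compounds, cut at about 26% in these data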
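System: DeaD-strain S. cerevisiae / Buffer or medium: CSMM-D, restrictive glucose (dextrose) synthetic minimal medium / Probe or stimulus: nicotinamide, 1.5 mM, co-present with compound / Compound: one concentration, 10 µM, DMSO 0.25% / Incubation: 48 h compound exposure at 30 °C, humidified / Technique: optical density (absorbance) at 615 nm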
WT yeast gro inh – growth inhibition of WT yeast, mitochondrial fusion screen; actives 2.1% (n = 190,000); mitochondrial fusion phenotypic screen, WT strain; inhibition, % at 10 µM; in the data active = inhibition above about 58%; tested in S. cerevisiae
Numbers stand for hits; n = inactive; x = no result given. Sampled rows, rich in hits. Any-hit rate of the full collection: about 5.5%.

SMILES	Cl transport mod	BB579 growth dn	RAM network inh	Yeast life ext	WT yeast gro inh
COc1ccc(N(C(=O)C(C)C)S(=O)(=O)c2ccc(Cl)cc2)cc1	n	n	n	51	n
CN(C)C=NC(=O)c1ccc(N2CCN(c3ncc(C(F)(F)F)cc3Cl)CC2)cc1	n	n	9.0	n	n
C=C(C)C1CC=C(C)/C(=N/NC(=O)c2ccoc2C)C1 (configuration not stated)	n	n	n	n	n
COc1ccccc1N(CC(=O)NC1CCCC1)C(=O)c1oc(C(C)(C)C)cc1C	x	x	n	x	n
Cc1cc(Nc2ccccc2)n(-c2ccccc2)n1	n	n	n	n	n
O=C(CCl)c1ccc2[nH]c(=O)oc2c1	n	x	x	x	x
CCN1/C(=C/c2ccc3cccc(C)c3[n+]2CC)Sc2ccccc21	x	96	n	n	62
O=C(Nc1ccc2c(c1)nc1n2CCN(Cc2ccccc2)C1)c1cccs1	x	n	n	n	63
C=CCn1cccc(C(=O)Nc2cc(OC)ccc2OC)c1=O	n	x	n	x	n
O=C1c2ccccc2C(=O)N1c1ncc(Cc2ccc(Cl)cc2)s1	n	n	n	47	n
Nc1ccccc1Nc1cc(-c2ccccc2)nn1-c1cccc(Cl)c1	n	n	n	n	68
Cc1ccc(C)c(NC(=S)NNC(=O)c2csc(C(C)C)c2)c1	13	n	n	x	n
O=C(COC(=O)[C@@H]1CC(O)CN1S(=O)(=O)c1ccccc1[N+](=O)[O-])Nc1ccc2ccccc2c1 (some centres not stated)	n	n	n	n	n
CC(C)N=C(NS(=O)(=O)c1ccccc1)C(Cl)(Cl)Cl	n	n	n	40	n
O=C(Nc1cccc(C(F)(F)F)c1)N(Cc1ccc(Cl)cc1)CC(O)C(F)(F)F (configuration not stated)	n	n	n	n	84
CN1C=C/C(=C\c2cc[n+](C)c3ccccc23)c2ccccc21	n	x	n	x	69
O/N=C/c1ccn(-c2ccc(Br)cc2)c1	n	x	n	x	n
CCn1c(C(=O)NCCCc2ccccc2)cc2sccc21	n	n	10	n	n
Cc1ccc(-c2csc3ncnc(Nc4ccc(N5CCOCC5)cc4)c23)cc1	n	n	n	n	64
COc1cc(C(CC(=O)O)n2cnnn2)ccc1OC(C)C (configuration not stated)	n	x	n	x	n
COc1ccc(C2CC(c3ccccc3)=NN2c2ccc(S(N)(=O)=O)cc2)cc1 (configuration not stated)	x	x	9.3	x	66
CCCOc1ccc(Br)cc1/C=N/O	n	n	n	n	n
COC(=O)c1sccc1NC(=O)c1c(C)c(-c2cccc(Cl)c2)nc2ccccc12	n	n	n	n	n
O=C(CNc1cccc2ccccc12)N/N=C/c1ccc(C(=O)O)cc1	n	n	11	n	n
CNC(=S)N(Cc1ccc(OC)cc1)C1CC(=O)N(c2ccc(OC)cc2)C1=O (configuration not stated)	n	n	10	x	n
SMILES	Cl transport mod	BB579 growth dn	RAM network inh	Yeast life ext	WT yeast gro inh
Cc1ccc2cc(CN(CCCO)S(=O)(=O)c3cccc4nsnc34)c(=O)[nH]c2c1	n	n	n	n	n
O=C(Nc1ccc2c(c1)OCO2)C1CCCN1C(=O)NCc1ccccc1 (configuration not stated)	n	n	n	57	n
CCOC(=O)Cc1cc(=O)n2[nH]cc(-c3cccc(Br)c3)c2n1	n	x	n	x	n
Nc1nc(-c2ccc(Cl)cc2)c(N=Nc2ccc(S(=O)(=O)N3CCOCC3)cc2)s1	n	n	9.3	n	n
COc1cccc(/C=C/C(=O)OCC(=O)N2c3ccccc3NC(=O)C2(C)C)c1	n	n	n	n	n
CCOc1ccccc1NC(=O)C(NCC1(N2CCCCC2)CCCCC1)c1ccccc1 (configuration not stated)	n	x	n	x	n
O=C(Nc1ccc(O)cc1)C1CCCO1 (configuration not stated)	n	n	n	53	n
CC1CCCCC1NC(=O)c1cc2ccccc2o1 (configuration not stated)	n	n	n	n	n
COc1ccccc1CCN1C(=S)NC(C)(C)CC1(C)O (configuration not stated)	n	n	n	n	70
O=C(/C(=C/c1ccccc1)c1ccccc1)N1CCCCC1	n	n	n	n	n
Cc1ccc(OCCCCn2cnc3ccccc32)cc1	n	x	n	x	65.1
CCCn1nc(C(=O)Nc2cccc(C(=O)OC)c2)c2ccccc2c1=O	n	n	8.9	n	n
Cc1sc2nc(SCc3nc4ccccc4[nH]3)n(Cc3ccco3)c(=O)c2c1C	n	n	n	n	n
CCOC(=O)C(C)(C)NS(=O)(=O)c1ccc(Cl)c([N+](=O)[O-])c1	n	n	n	n	n
COC(=O)c1cc(=O)c2c(C)nc(C(Cl)(Cl)Cl)nc2[nH]1	n	x	n	x	n
CC(C)Oc1ccc(C(=O)Nc2cccc3cccnc23)cc1	n	x	n	x	59
C#CCOC(=O)Nc1cc(C)n(-c2ccccc2)n1	n	x	x	x	x
CCOc1ccc2nc(NCCNC(=O)Nc3ccccc3)c(C#N)cc2c1	x	n	n	104	n
O=C(Cn1cnc2cc(Cl)ccc2c1=O)Nc1ccc2c(c1)OCO2	n	n	n	n	n
CCc1nnc(NC(=O)CSc2nnc(-c3cccnc3)n2C)s1	n	x	n	x	n
CC(=O)N1CCN(CCN=CC2=C(O)CC(c3cccs3)CC2=O)CC1 (configuration not stated)	n	n	n	36	n
CCOC(=O)c1c(NC(=O)CN2CCN(C(=O)c3ccco3)CC2)sc2c1CCCC2	n	n	n	x	66
COC(=O)CCCC(=O)NC(C)c1cnn(-c2ccccc2C)c1C (configuration not stated)	n	x	n	x	n
CCSc1ccccc1C(=O)n1nnc2ccccc21	n	n	n	60.2	n
COc1ccc(C(CC(=O)c2ccccc2)S(=O)(=O)c2ccc(C)cc2)cc1 (configuration not stated)	n	n	9.8	n	n
Fc1ccccc1/C=N/NC(=S)Nc1ccc(Cl)cc1Cl	15	n	n	n	n
Fc1ccc(N2CCN(C3=Nc4cccc5cccc3c45)CC2)cc1	n	x	n	x	59
Cn1c(=O)c(C(=O)NCC2CCCO2)c(O)c2ccccc21 (configuration not stated)	x	x	n	x	n
O=C(c1c(F)c(F)c(F)c(F)c1F)N1CCN(c2cccc(C(F)(F)F)c2)CC1	n	n	n	n	n
